Source: PubChem BioAssay
KCNQ1 block: inhibitors of human KCNQ1 channel, primary screen, cell-based, thallium flux, high-throughput. CHO-K1 KCNQ1, FluxOR thallium flux fluorescence; active compounds read high. B-score at 10 µM. 1.3% of 310,000 active. Potassium voltage-gated channel subfamily KQT member 1 (Homo sapiens), P51787;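 active = compounds whose thallium flux B-score, printed positive for inhibition, exceeds three library SD while starting fluorescence stays within three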;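 note: channel opened by potassium depolarization with thallium stimulus after 20 min compound exposure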
KCNK3 inh: human KCNK3 channel inhibitors, primary screen, CHO cells, FluxOR thallium flux, B-score | FluxOR fluorescence; active compounds read low | Potassium channel subfamily K member 3 (Homo sapiens), O14649 | 0.84% of 340,000 active | B-score at 10 µM | AID 602410, 2012;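 active = B-score under library mean minus 4 SD, starting fluorescence ratio at most library mean plus 5 SD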;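 note: more negative B-score means stronger inhibition of thallium flux through KCNK3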
KCNQ1 pot: potentiators or activators of KCNQ1 channel, primary screen, cell-based, thallium flux, high-throughput; Potassium voltage-gated channel subfamily KQT member 1 (Homo sapiens), P51787; CHO-K1 KCNQ1, thallium flux FluxOR fluorescence; active compounds read high; B-score at 10 µM; 0.35% of 310,000 active; AID 2648, 2010;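 active = fluorescence ratio B-score, a plate-corrected score, at least three library SD, with initial intensity B-score within 5 SD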
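Medium – assay buffer, equal DMSO in all wells · Material – CHO-K1 cell line with stable KCNQ1 potassium channel expression · Signal – kinetic FluxOR thallium fluorescence, 10-s 1-Hz baseline, 110-s post-stimulus read · Compound – single concentration per compound, DMSO matched to controls · Schedule – 37 °C overnight plating, 90-min dark dye load, 20-min compound pretreatment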
hERG rescue: hERG rescue from dofetilide block, primary screen, cell-based, CHO-hERG, FluxOR thallium flux, dofetilide IC70; dofetilide IC70 present; activation (rescue from dofetilide block), less the hit threshold, % at 10 µM; AID 1511, 2009; 0.51% of 310,000 active; Voltage-gated inwardly rectifying potassium channel KCNH2 (Homo sapiens), Q12809;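 active = activation above the mean of controls blocked by dofetilide plus 5 SD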;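 note: thallium influx through hERG after potassium depolarization seen as dye fluorescence rise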
KCNK9 inh: KCNK9 potassium channel inhibitors, primary screen, HEK293 cells, thallium flux. AID 488922, 2010. B-score at 10 µM. Potassium channel subfamily K member 9 (Homo sapiens), Q9NPC2. FluxOR thallium flux fluorescence; active compounds read low. 1.2% of 310,000 active;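 active = ratio B-score over 3 SD below the library mean, with starting fluorescence within 5 SD of its mean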;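 note: negative B-score means less thallium flux so channel inhibition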
Target sequence (Q9NPC2 whole entry, looked up): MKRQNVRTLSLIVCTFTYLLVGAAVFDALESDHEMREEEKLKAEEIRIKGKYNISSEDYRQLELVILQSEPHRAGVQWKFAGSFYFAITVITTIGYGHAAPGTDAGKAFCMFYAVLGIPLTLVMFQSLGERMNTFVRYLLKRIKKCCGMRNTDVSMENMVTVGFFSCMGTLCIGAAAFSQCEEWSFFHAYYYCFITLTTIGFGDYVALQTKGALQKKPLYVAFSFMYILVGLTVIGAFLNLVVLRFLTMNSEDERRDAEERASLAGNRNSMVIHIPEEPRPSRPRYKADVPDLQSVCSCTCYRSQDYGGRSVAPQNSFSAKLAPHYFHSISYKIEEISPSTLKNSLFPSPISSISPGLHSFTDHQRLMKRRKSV
KCC2 mod: KCC2 cotransporter modulators, thallium flux, primary screen, cell-based, HEK293 KCC2, FluoZin-2 fluorescence, MLSMR; AID 1456, 2008; KCC2 cells, thallium flux FluoZin-2 fluorescence; B-score of Tl+ flux slope (higher = more flux/activation; lower = inhibition) at 10 µM; 2.2% of 190,000 active;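 active = thallium flux slope and its plate-corrected score both differing from the plate sample mean at a set confidence after two filtering rounds, in either direction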;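 note: slope of fluorescence scaled to starting intensity during 10 to 20 s after thallium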
KCNK9 block conf: KCNK9 potassium channel inhibitors, confirmation, HEK293 cells, thallium flux, duplicate | FluxOR thallium flux fluorescence | inhibition, % at 10 µM | shares compounds with KCNK9 inh | 43% of 4,900 active;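 active = thallium signal inhibited by more than 5 SD of the compound-free buffer control wells, on both duplicate plates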;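 note: 0% = assay buffer control wells without compound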
Kir21 sel: mouse Kir2.1 channel inhibition, confirmation, selectivity assay for KCNK9 modulator project, cell-based, HEK293, thallium flux | inhibition, % at 10 µM | AID 492993, 2010 | Kir2.1 cells, FluxOR thallium flux fluorescence | 4% of 4,900 active | shares compounds with KCNK9 inh;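 active = thallium signal drop more than 5 SD beyond the mean of the no-compound control wells, seen in both duplicate plates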;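 note: signal is fluorescence rise after thallium addition divided by baseline fluorescence; plate controls were assay buffer only for no effect and full block by chlorpromazine control for full effect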
KCNK9 uninduced: thallium flux in non-induced HEK293 cells, confirmation, counter-screen for KCNK9 inhibitor project, cell-based, second counter screen, non-induced KCNK9-HEK293. 40% of 4,900 active. FluxOR thallium flux. inhibition, % at 10 µM. shares compounds with KCNK9 inh;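 active = thallium signal drop beyond 5 SD of the untreated control mean, on both duplicate plates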;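 note: plate controls were buffer only IC0 wells for no effect and SID17386958 at its maximal inhibitory level for full effect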
Numbers without * were called inactive. Most compounds without a hit are left out; they make up all but 4.1% or so of the library.

`Cc1sc2nc(CSc3ccccc3)nc(N3CCC(C(N)=O)CC3)c2c1C` gave KCNQ1 block inactive, KCNK3 inh inactive, KCNQ1 pot inactive, hERG rescue -7.7, KCNK9 inh inactive and KCC2 mod -0.889.
Screening CC(=O)NC(=S)Nc1ccc(NC(=S)NC(=O)c2cccs2)cc1 returned KCNQ1 block inactive, KCNK3 inh inactive, KCNQ1 pot inactive, hERG rescue -1.8 and KCNK9 inh inactive.
Cc1ccc(NS(=O)(=O)c2cccc(C(=O)NCCc3c[nH]c4ccccc34)c2)c(C)c1 was read as KCNQ1 block inactive, KCNK3 inh inactive, KCNQ1 pot inactive, hERG rescue -16.8, KCNK9 inh inactive, KCC2 mod -1.01, KCNK9 block conf inactive, Kir21 sel inactive and KCNK9 uninduced 27.0%*.
CCOC(=O)CC(NC(=O)c1cccc2c1C(=O)N(Cc1cccnc1)C2)c1ccc(OC(C)C)cc1 (centres undefined) was read as KCNQ1 block inactive, KCNK3 inh inactive, KCNQ1 pot inactive, hERG rescue -10.6, KCNK9 inh inactive, KCC2 mod -1.7, KCNK9 block conf inactive, Kir21 sel inactive and KCNK9 uninduced inactive.
For COc1ccc(C(=O)N(Cc2nc(-c3ccc(C)cc3)no2)C2CCCCC2)cc1OC the results were KCNQ1 block inactive, KCNK3 inh inactive, KCNQ1 pot inactive, hERG rescue -0.8, KCNK9 inh inactive, KCNK9 block conf inactive, Kir21 sel inactive and KCNK9 uninduced inactive.
Screening COc1ccc(CC(=O)Nc2nc(-c3ccc(OC)c(OC)c3)cs2)cc1OC returned KCNQ1 block inactive, KCNK3 inh inactive, KCNQ1 pot inactive, hERG rescue -14.6 and KCNK9 inh inactive.
For O=C(c1ccncc1)N1N=C(c2ccc(Br)cc2)CC1c1ccccc1O (centres undefined) the results were KCNQ1 block inactive, KCNK3 inh inactive, KCNQ1 pot inactive, hERG rescue -4.9 and KCNK9 inh inactive.
For CCOC(=O)N1CCN(C(=O)/C=C/c2ccc3c(c2)OCO3)CC1 the results were KCNQ1 block inactive, KCNK3 inh inactive, KCNQ1 pot inactive, hERG rescue -11.8, KCNK9 inh inactive and KCC2 mod 0.704.
Screening CC(C)NC(=O)c1c(CSc2ccc(Cl)cc2)noc1C(=O)NCc1ccccc1 returned KCNQ1 block inactive, KCNK3 inh inactive, KCNQ1 pot inactive, hERG rescue -14.0, KCNK9 inh inactive, KCNK9 block conf inactive, Kir21 sel inactive and KCNK9 uninduced inactive.
O=C(Nc1ccccc1N1CCOCC1)c1ccccc1NS(=O)(=O)c1ccc(F)cc1 was read as KCNQ1 block inactive, KCNK3 inh inactive, KCNQ1 pot inactive, hERG rescue -15.2, KCNK9 inh inactive and KCC2 mod -1.64.
`C[C@H](CO)N1C[C@H](C)[C@@H](CN(C)S(=O)(=O)c2cccs2)Oc2c(NC(=O)NC3CCCCC3)cccc2C1=O` gave KCNK3 inh inactive.
For CCc1ccc(CN(Cc2cccnc2)C(=O)/C=C/c2ccc(OC)cc2)cc1 the results were KCNQ1 block inactive, KCNK3 inh inactive, KCNQ1 pot inactive, hERG rescue -14.2, KCNK9 inh inactive, KCNK9 block conf inactive, Kir21 sel inactive and KCNK9 uninduced inactive.
For COc1cc(Cl)c(C)cc1NC(=O)CSc1cc(Cl)ccc1Cl the results were KCNQ1 block inactive, KCNK3 inh inactive, KCNQ1 pot inactive, hERG rescue -24.9, KCNK9 inh -9.78*, KCC2 mod 0.0327, KCNK9 block conf 56.0%*, Kir21 sel inactive and KCNK9 uninduced 43.5%*.
Screening CSc1ccccc1NC(=O)c1ccc(CN2CCOCC2)cc1 returned KCNQ1 block inactive, KCNK3 inh inactive, KCNQ1 pot inactive, hERG rescue -5.1, KCNK9 inh -10.6*, KCC2 mod -0.0711, KCNK9 block conf inactive, Kir21 sel inactive and KCNK9 uninduced inactive.
Screening Cc1cc(O)ccc1C1(c2ccc(O)cc2C)OC(=O)c2ccccc21 returned KCNQ1 block inactive, KCNK3 inh inactive, KCNQ1 pot inactive, hERG rescue -1.6, KCNK9 inh -12.9*, KCC2 mod 0.534, KCNK9 block conf 44.5%*, Kir21 sel inactive and KCNK9 uninduced inactive.
For CCN(C1CCS(=O)(=O)C1)S(=O)(=O)c1ccc(OC)c(OC)c1 (centres undefined) the results were KCNQ1 block inactive, KCNK3 inh inactive, KCNQ1 pot inactive, hERG rescue -9.6 and KCNK9 inh inactive.
Cc1cc(SCC(=O)N/N=C/c2ccc(O)c(O)c2O)c(C)cc1Br was read as KCNQ1 block inactive, KCNK3 inh inactive, KCNQ1 pot inactive, hERG rescue -50.4, KCNK9 inh inactive, KCC2 mod -0.769, KCNK9 block conf inactive, Kir21 sel inactive and KCNK9 uninduced inactive.
For COc1ccc(C(=O)/C(=C\c2sccc2C)c2nc3ccccc3o2)cc1 the results were KCNQ1 block inactive, KCNQ1 pot inactive, hERG rescue -6.0, KCNK9 inh inactive and KCC2 mod -0.512.
CC(C)CCNC(=O)C12CN(Cc3ccccc3)CC1C(c1ccc([N+](=O)[O-])cc1)=NO2 (centres undefined) was read as KCNQ1 block inactive, KCNK3 inh inactive, KCNQ1 pot inactive, hERG rescue -9.7, KCNK9 inh inactive and KCC2 mod -1.1.
Screening CS(=O)(=O)c1ccc(Cl)c(C(=O)Nc2ccc3nc(N4CCOCC4)sc3c2)c1 returned KCNK3 inh inactive.
C[n+]1cccc(/C=N/Nc2nc(Cl)c(C#N)c(Cl)c2Cl)c1 was read as KCNQ1 block inactive, KCNK3 inh inactive, KCNQ1 pot inactive, hERG rescue -4.9, KCNK9 inh inactive, KCC2 mod 0.853, KCNK9 block conf inactive, Kir21 sel inactive and KCNK9 uninduced inactive.
